According to ChEMBL document CHEMBL2311404, “Synthesis, antibacterial activity and docking of 14-membered 9-O-(3-arylalkyl) oxime 11,12-cyclic carbonate ketolides” (2013):
Values after ≈ are worked out from the molar mass of the structure shown.

What was measured:
Assay type in all cases: functional
[1] = test system: Streptococcus pneumoniae; test: Antibacterial activity against penicillin-resistant, constitutive MLS-resistant Streptococcus pneumoniae PU 11 expressing erm and mef genes by broth microdilution method
Method in brief: (§1)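 Clinical isolates confirmed by 16S rDNA sequencing. MIC determined by broth microdilution following CLSI recommendations. Quality-control strains were S. aureus ATCC 29213 and S. pneumoniae ATCC 49619. Azithromycin and clarithromycin were run in parallel as reference agents.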

[2] = test system: Staphylococcus epidermidis; test: Antibacterial activity against methicillin-resistant, constitutive MLS-resistant Staphylococcus epidermidis E 2 by broth microdilution method; method in brief: as §1
[3] = test system: Staphylococcus aureus; test: Antibacterial activity against methicillin-resistant, constitutive MLS-resistant Staphylococcus aureus PU 20 expressing ermC gene by broth microdilution method; method in brief: as §1
[4] = test system: Streptococcus dysgalactiae; test: Antibacterial activity against erythromycin-resistant Streptococcus dysgalactiae A1 expressing efflux pump by broth microdilution method; method in brief: as §1
[5] = test system: Streptococcus pyogenes; test: Antibacterial activity against constitutive MLS-resistant Streptococcus pyogenes A2 by broth microdilution method; method in brief: as §1
[6] = test system: Staphylococcus epidermidis; test: Antibacterial activity against methicillin-susceptible, inducible MLS-resistant Staphylococcus epidermidis E 1 by broth microdilution method; method in brief: as §1
[7] = test system: Staphylococcus haemolyticus; test: Antibacterial activity against methicillin-resistant, constitutive MLS-resistant, coagulase-deficient Staphylococcus haemolyticus PU 19 expressing ermA gene by broth microdilution method; method in brief: as §1
[8] = test system: Streptococcus pyogenes; test: Antibacterial activity against erythromycin-susceptible Streptococcus pyogenes A3 by broth microdilution method
Method in brief: (§2)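 MIC by broth microdilution following CLSI recommendations. Clinical isolates were identified by 16S rDNA sequencing and labeled by genotype and phenotype. S. aureus ATCC 29213 and S. pneumoniae ATCC 49619 served as control strains, with azithromycin and clarithromycin as reference agents.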

[9] = test system: Streptococcus pneumoniae; test: Antibacterial activity against erythromycin-sensitive Streptococcus pneumoniae ATCC 49619 by broth microdilution method; method in brief: as §2
[10] = test system: Staphylococcus aureus; test: Antibacterial activity against erythromycin-susceptible Staphylococcus aureus ATCC 29213 by broth microdilution method; method in brief: as §2
[11] = test system: Streptococcus pneumoniae; test: Antibacterial activity against penicillin-susceptible Streptococcus pneumoniae PU 09 expressing mef gene by broth microdilution method; method in brief: as §2
[12] = test system: Staphylococcus aureus; test: Antibacterial activity against methicillin-sensitive, inducible MLS-resistant Staphylococcus aureus PU 64 expressing ermA gene by broth microdilution method; method in brief: as §1
[13] = test system: Streptococcus pneumoniae; test: Antibacterial activity against penicillin-susceptible, constitutive MLS-resistant Streptococcus pneumoniae PU 27 expressing erm gene by broth microdilution method; method in brief: as §1
[14] = test system: Staphylococcus hominis; test: Antibacterial activity against methicillin-resistant, inducible MLS-resistant, coagulase-deficient Staphylococcus hominis E 3 by broth microdilution method; method in brief: as §1
[15] = test system: Staphylococcus aureus; test: Antibacterial activity against methicillin-resistant, inducible MLS-resistant Staphylococcus aureus PU 32 expressing ermA gene by broth microdilution method; method in brief: as §1
[16] = test system: Staphylococcus epidermidis; test: Ratio of azithromycin MIC to compound MIC for methicillin-susceptible, inducible MLS-resistant Staphylococcus epidermidis E 1
[17] = test system: Staphylococcus hominis; test: Ratio of azithromycin MIC to compound MIC for methicillin-resistant, inducible MLS-resistant, coagulase-deficient Staphylococcus hominis E 3
[18] = test system: Streptococcus pneumoniae; test: Ratio of azithromycin MIC to compound MIC for penicillin-resistant, constitutive MLS-resistant Streptococcus pneumoniae PU 11 expressing erm and mef genes
[19] = test system: Staphylococcus epidermidis; test: Ratio of clarithromycin MIC to compound MIC for methicillin-susceptible, inducible MLS-resistant Staphylococcus epidermidis E 1
[20] = test system: Streptococcus pneumoniae; test: Ratio of clarithromycin MIC to compound MIC for penicillin-resistant, constitutive MLS-resistant Streptococcus pneumoniae PU 11 expressing erm and mef genes
[21] = test system: Staphylococcus haemolyticus; test: Ratio of azithromycin MIC to compound MIC for methicillin-resistant, constitutive MLS-resistant, coagulase-deficient Staphylococcus haemolyticus PU 19 expressing ermA gene
[22] = test system: Streptococcus pyogenes; test: Ratio of clarithromycin MIC to compound MIC for constitutive MLS-resistant Streptococcus pyogenes A2
[23] = test system: Staphylococcus hominis; test: Ratio of clarithromycin MIC to compound MIC for methicillin-resistant, inducible MLS-resistant, coagulase-deficient Staphylococcus hominis E 3
[24] = test system: Staphylococcus epidermidis; test: Ratio of clarithromycin MIC to compound MIC for methicillin-resistant, constitutive MLS-resistant Staphylococcus epidermidis E 2
[25] = test system: Streptococcus pneumoniae; test: Ratio of clarithromycin MIC to compound MIC for penicillin-susceptible Streptococcus pneumoniae PU 09 expressing mef gene
[26] = test system: Streptococcus pyogenes; test: Ratio of azithromycin MIC to compound MIC for constitutive MLS-resistant Streptococcus pyogenes A2
[27] = test system: Staphylococcus haemolyticus; test: Ratio of clarithromycin MIC to compound MIC for methicillin-resistant, constitutive MLS-resistant, coagulase-deficient Staphylococcus haemolyticus PU 19 expressing ermA gene
[28] = test system: Staphylococcus epidermidis; test: Ratio of azithromycin MIC to compound MIC for methicillin-resistant, constitutive MLS-resistant Staphylococcus epidermidis E 2
[29] = test system: Streptococcus dysgalactiae; test: Ratio of clarithromycin MIC to compound MIC for erythromycin-resistant Streptococcus dysgalactiae A1 expressing efflux pump

SMILES	MIC [1]	MIC [2]	MIC [3]	MIC [4]	MIC [5]	MIC [6]	MIC [7]	MIC [8]	MIC [9]	MIC [10]	MIC [11]	MIC [12]	MIC [13]	MIC [14]	MIC [15]	other results
CC[C@H]1OC(=O)[C@H](C)C(=O)[C@H](C)[C@@H](O[C@@H]2O[C@H](C)C[C@H](N(C)C)[C@H]2O)[C@](C)(OC)C[C@@H](C)/C(=N\OCCCc2cnc3ccccc3c2)[C@H](C)[C@H]2OC(=O)O[C@@]21C	64 µg/mL (≈ 80.2 µM)	> 256 µg/mL	> 256 µg/mL	0.5 µg/mL (≈ 0.627 µM)	32 µg/mL (≈ 40.1 µM)	0.5 µg/mL (≈ 0.627 µM)	> 256 µg/mL	0.016 µg/mL (≈ 0.0201 µM)	0.064 µg/mL (≈ 0.0802 µM)	0.5 µg/mL (≈ 0.627 µM)	0.5 µg/mL (≈ 0.627 µM)	1 µg/mL (≈ 1.25 µM)	1 µg/mL (≈ 1.25 µM)	2 µg/mL (≈ 2.51 µM)	1 µg/mL (≈ 1.25 µM)	–
CC[C@H]1OC(=O)[C@H](C)C(=O)[C@H](C)[C@@H](O[C@@H]2O[C@H](C)C[C@H](N(C)C)[C@H]2O)[C@](C)(OC)C[C@@H](C)/C(=N\OCC#Cc2cncc3ccccc23)[C@H](C)[C@H]2OC(=O)O[C@@]21C	16 µg/mL (≈ 20.2 µM)	32 µg/mL (≈ 40.3 µM)	–	0.016 µg/mL (≈ 0.0202 µM)	16 µg/mL (≈ 20.2 µM)	0.016 µg/mL (≈ 0.0202 µM)	32 µg/mL (≈ 40.3 µM)	≤ 0.008 µg/mL	≤ 0.008 µg/mL	0.016 µg/mL (≈ 0.0202 µM)	0.032 µg/mL (≈ 0.0403 µM)	–	0.064 µg/mL (≈ 0.0806 µM)	0.064 µg/mL (≈ 0.0806 µM)	0.032 µg/mL (≈ 0.0403 µM)	Ratio [16]: >16000; Ratio [17]: >4000; Ratio [18]: >8; Ratio [19]: >16000; Ratio [20]: >8; Ratio [21]: >8; Ratio [22]: >8; Ratio [23]: >4000; Ratio [24]: >8; Ratio [25]: 125; Ratio [26]: >8; Ratio [27]: >8; Ratio [28]: >8; Ratio [29]: 500
CC[C@H]1OC(=O)[C@H](C)C(=O)[C@H](C)[C@@H](O[C@@H]2O[C@H](C)C[C@H](N(C)C)[C@H]2O)[C@](C)(OC)C[C@@H](C)/C(=N\OCC#Cc2ccc3ncccc3c2)[C@H](C)[C@H]2OC(=O)O[C@@]21C	64 µg/mL (≈ 80.6 µM)	> 256 µg/mL	64 µg/mL (≈ 80.6 µM)	0.25 µg/mL (≈ 0.315 µM)	64 µg/mL (≈ 80.6 µM)	0.032 µg/mL (≈ 0.0403 µM)	64 µg/mL (≈ 80.6 µM)	≤ 0.008 µg/mL	0.016 µg/mL (≈ 0.0202 µM)	0.125 µg/mL (≈ 0.157 µM)	0.25 µg/mL (≈ 0.315 µM)	0.125 µg/mL (≈ 0.157 µM)	0.25 µg/mL (≈ 0.315 µM)	0.125 µg/mL (≈ 0.157 µM)	0.125 µg/mL (≈ 0.157 µM)	–
CC[C@H]1OC(=O)[C@H](C)C(=O)[C@H](C)[C@@H](O[C@@H]2O[C@H](C)C[C@H](N(C)C)[C@H]2O)[C@](C)(OC)C[C@@H](C)/C(=N\OCC#Cc2cnc3ccccc3c2)[C@H](C)[C@H]2OC(=O)O[C@@]21C	64 µg/mL (≈ 80.6 µM)	> 256 µg/mL	128 µg/mL (≈ 161 µM)	0.5 µg/mL (≈ 0.63 µM)	64 µg/mL (≈ 80.6 µM)	0.25 µg/mL (≈ 0.315 µM)	128 µg/mL (≈ 161 µM)	≤ 0.008 µg/mL	≤ 0.008 µg/mL	0.25 µg/mL (≈ 0.315 µM)	0.5 µg/mL (≈ 0.63 µM)	0.25 µg/mL (≈ 0.315 µM)	0.5 µg/mL (≈ 0.63 µM)	0.25 µg/mL (≈ 0.315 µM)	0.5 µg/mL (≈ 0.63 µM)	–
CC[C@H]1OC(=O)[C@H](C)C(=O)[C@H](C)[C@@H](O[C@@H]2O[C@H](C)C[C@H](N(C)C)[C@H]2O)[C@](C)(OC)C[C@@H](C)/C(=N\OCC#Cc2cncnc2)[C@H](C)[C@H]2OC(=O)O[C@@]21C	128 µg/mL (≈ 172 µM)	> 256 µg/mL	256 µg/mL (≈ 344 µM)	0.125 µg/mL (≈ 0.168 µM)	128 µg/mL (≈ 172 µM)	0.064 µg/mL (≈ 0.0859 µM)	256 µg/mL (≈ 344 µM)	0.016 µg/mL (≈ 0.0215 µM)	0.032 µg/mL (≈ 0.043 µM)	0.125 µg/mL (≈ 0.168 µM)	0.25 µg/mL (≈ 0.336 µM)	0.064 µg/mL (≈ 0.0859 µM)	0.25 µg/mL (≈ 0.336 µM)	0.064 µg/mL (≈ 0.0859 µM)	0.125 µg/mL (≈ 0.168 µM)	–
CC[C@H]1OC(=O)[C@H](C)[C@@H](O[C@H]2C[C@@](C)(OC)[C@@H](O)[C@H](C)O2)[C@H](C)[C@@H](O[C@@H]2O[C@H](C)C[C@H](N(C)C)[C@H]2O)[C@](C)(OC)C[C@@H](C)C(=O)[C@H](C)[C@@H](O)[C@]1(C)O [CLARITHROMYCIN]	> 256 µg/mL	> 256 µg/mL	> 256 µg/mL	8 µg/mL (≈ 10.7 µM)	> 256 µg/mL	> 256 µg/mL	> 256 µg/mL	0.032 µg/mL (≈ 0.0428 µM)	0.032 µg/mL (≈ 0.0428 µM)	0.25 µg/mL (≈ 0.334 µM)	4 µg/mL (≈ 5.35 µM)	2 µg/mL (≈ 2.67 µM)	1 µg/mL (≈ 1.34 µM)	> 256 µg/mL	1 µg/mL (≈ 1.34 µM)	–
